According to ChEMBL document CHEMBL4346701, “Synthesis and biological evaluation of tryptophan-derived rhodanine derivatives as PTP1B inhibitors and anti-bacterial agents” (Eur J Med Chem, 2019):
Calls of active or inactive are those of the source. No cut-off for these calls is given here.

Key:
Candida albicans = assay: Antifungal activity against Candida albicans 7535 assessed as reduction in bacterial cell growth incubated for 24 hrs by ELISA; format: functional; conditions: Candida albicans, 7535, 24 h
Procedure, shortened: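 MIC determined by serial dilution in 96-well microtiter plates. Strains used were E. coli 1924 and P. aeruginosa 2742 (Gram-negative), S. mutans 3289 (Gram-positive) and the fungus C. albicans 7535. Gatifloxacin, moxifloxacin, norfloxacin and oxacillin served as antibacterial reference agents, and fluconazole as the antifungal reference.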

Homo sapiens = organism: Homo sapiens; assay: Selectivity ratio of IC50 for human recombinant GST-tagged TCPTP to IC50 for human recombinant GST-tagged PTP1B
[1] = target: T1, Receptor-type tyrosine-protein phosphatase F (Homo sapiens, UniProt P10586); assay: Inhibition of human recombinant GST-tagged LAR (catalytic domain 1275 to 1613 residues) expressed in Escherichia coli BL21 (DE3) using pNPP as substrate at 20 ug/ml measured for 2 mins by colorimetric analysis
Procedure, shortened: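 Single-concentration screen at 20 µg/mL in the pNPP phosphatase assay.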

[2] = target: Tyrosine-protein phosphatase non-receptor type 6 (Homo sapiens, UniProt P29350); assay: Inhibition of human recombinant GST-tagged SHP1 (catalytic domain 244 to 570 residues) expressed in Escherichia coli BL21 (DE3) using pNPP as substrate measured for 2 mins by colorimetric analysis
Procedure, shortened: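 pNPP hydrolysis assay. IC50 was derived by regression analysis and given as mean ± SD of three replications.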

[3] = target: T2, Tyrosine-protein phosphatase non-receptor type 1 (Homo sapiens, UniProt P18031); assay: Inhibition of human recombinant GST-tagged PTP1B expressed in Escherichia coli BL21 (DE3) using pNPP as substrate measured for 2 mins by colorimetric analysis
T2 sequence (P18031 whole entry): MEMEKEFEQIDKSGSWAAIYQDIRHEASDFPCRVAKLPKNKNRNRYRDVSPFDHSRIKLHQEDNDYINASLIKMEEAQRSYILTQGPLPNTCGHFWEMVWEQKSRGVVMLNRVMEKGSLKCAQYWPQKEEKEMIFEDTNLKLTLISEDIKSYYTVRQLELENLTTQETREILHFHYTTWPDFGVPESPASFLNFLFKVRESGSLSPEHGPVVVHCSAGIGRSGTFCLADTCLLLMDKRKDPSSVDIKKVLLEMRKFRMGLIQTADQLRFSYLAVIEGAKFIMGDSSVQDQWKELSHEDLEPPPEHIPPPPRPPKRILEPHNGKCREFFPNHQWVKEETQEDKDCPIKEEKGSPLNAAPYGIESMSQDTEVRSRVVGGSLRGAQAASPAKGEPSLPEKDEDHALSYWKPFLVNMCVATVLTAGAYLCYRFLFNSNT

Staphylococcus aureus = assay: Potency index, ratio of MIC of gatifloxacin to MIC of compound for antibacterial activity against Staphylococcus aureus KCTC503 assessed as reduction in bacterial cell growth incubated for 24 hrs by ELISA; format: functional
[4] = target: T3, Tyrosine-protein phosphatase non-receptor type 1 (Homo sapiens) (UniProt P18031); assay: Potency index, ratio of IC50 of oleanolic acid to IC50 of compound inhibition of human recombinant GST-tagged PTP1B expressed in Escherichia coli BL21 (DE3) using pNPP as substrate measured for 2 mins by colorimetric analysis
T3 sequence (whole entry): T2 sequence (P18031 whole entry)

[5] = target: T3, Tyrosine-protein phosphatase non-receptor type 1 (Homo sapiens); assay: Competitive inhibition of human recombinant GST-tagged PTP1B expressed in Escherichia coli BL21 (DE3) using pNPP as substrate assessed as increase in Km value measured for 2 mins by colorimetric analysis
[6] = target: T3, Tyrosine-protein phosphatase non-receptor type 1 (Homo sapiens); assay: Competitive inhibition of human recombinant GST-tagged PTP1B expressed in Escherichia coli BL21 (DE3) using pNPP as substrate assessed as unchanged Vmax value measured for 2 mins by colorimetric analysis
[7] = target: T3, Tyrosine-protein phosphatase non-receptor type 1 (Homo sapiens); assay: Inhibition of human recombinant GST-tagged PTP1B expressed in Escherichia coli BL21 (DE3) using pNPP as substrate incubated for 4 to 16 mins and measured for 2 mins by colorimetric analysis; conditions: TDE = time-dependent effect
Procedure, shortened: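 pNPP used as the phosphatase substrate, with the enzyme assay following earlier published work. IC50 obtained by regression analysis and reported as mean ± SD of three replications.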

[8] = target: T2, Tyrosine-protein phosphatase non-receptor type 1; assay: Competitive inhibition of human recombinant GST-tagged PTP1B expressed in Escherichia coli BL21 (DE3) using pNPP as substrate assessed as inhibitor constant measured for 2 mins by colorimetric analysis
[9] = target: T1, Receptor-type tyrosine-protein phosphatase F; assay: Inhibition of human recombinant GST-tagged LAR (catalytic domain 1275 to 1613 residues) expressed in Escherichia coli BL21 (DE3) using pNPP as substrate measured for 2 mins by colorimetric analysis

Tyrosine-protein phosphatase non-receptor type 6, sequence (P29350 whole entry, the tested form may be a part): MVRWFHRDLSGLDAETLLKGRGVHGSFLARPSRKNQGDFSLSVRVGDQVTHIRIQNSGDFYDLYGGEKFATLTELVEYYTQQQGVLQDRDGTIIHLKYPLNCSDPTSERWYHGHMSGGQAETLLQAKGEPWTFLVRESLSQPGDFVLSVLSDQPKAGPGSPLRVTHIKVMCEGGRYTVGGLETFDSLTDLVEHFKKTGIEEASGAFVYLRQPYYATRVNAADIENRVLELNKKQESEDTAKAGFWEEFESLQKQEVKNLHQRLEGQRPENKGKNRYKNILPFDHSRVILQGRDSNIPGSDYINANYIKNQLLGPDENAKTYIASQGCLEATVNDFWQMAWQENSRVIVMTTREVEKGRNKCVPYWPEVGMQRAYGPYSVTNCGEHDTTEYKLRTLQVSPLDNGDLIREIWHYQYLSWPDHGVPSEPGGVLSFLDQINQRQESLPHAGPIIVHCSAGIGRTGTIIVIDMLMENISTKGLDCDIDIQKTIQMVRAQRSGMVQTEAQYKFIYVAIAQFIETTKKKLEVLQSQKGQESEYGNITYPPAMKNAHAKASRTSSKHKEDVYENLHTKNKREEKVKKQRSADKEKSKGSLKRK
T1 sequence (P10586 whole entry, the tested form may be a part): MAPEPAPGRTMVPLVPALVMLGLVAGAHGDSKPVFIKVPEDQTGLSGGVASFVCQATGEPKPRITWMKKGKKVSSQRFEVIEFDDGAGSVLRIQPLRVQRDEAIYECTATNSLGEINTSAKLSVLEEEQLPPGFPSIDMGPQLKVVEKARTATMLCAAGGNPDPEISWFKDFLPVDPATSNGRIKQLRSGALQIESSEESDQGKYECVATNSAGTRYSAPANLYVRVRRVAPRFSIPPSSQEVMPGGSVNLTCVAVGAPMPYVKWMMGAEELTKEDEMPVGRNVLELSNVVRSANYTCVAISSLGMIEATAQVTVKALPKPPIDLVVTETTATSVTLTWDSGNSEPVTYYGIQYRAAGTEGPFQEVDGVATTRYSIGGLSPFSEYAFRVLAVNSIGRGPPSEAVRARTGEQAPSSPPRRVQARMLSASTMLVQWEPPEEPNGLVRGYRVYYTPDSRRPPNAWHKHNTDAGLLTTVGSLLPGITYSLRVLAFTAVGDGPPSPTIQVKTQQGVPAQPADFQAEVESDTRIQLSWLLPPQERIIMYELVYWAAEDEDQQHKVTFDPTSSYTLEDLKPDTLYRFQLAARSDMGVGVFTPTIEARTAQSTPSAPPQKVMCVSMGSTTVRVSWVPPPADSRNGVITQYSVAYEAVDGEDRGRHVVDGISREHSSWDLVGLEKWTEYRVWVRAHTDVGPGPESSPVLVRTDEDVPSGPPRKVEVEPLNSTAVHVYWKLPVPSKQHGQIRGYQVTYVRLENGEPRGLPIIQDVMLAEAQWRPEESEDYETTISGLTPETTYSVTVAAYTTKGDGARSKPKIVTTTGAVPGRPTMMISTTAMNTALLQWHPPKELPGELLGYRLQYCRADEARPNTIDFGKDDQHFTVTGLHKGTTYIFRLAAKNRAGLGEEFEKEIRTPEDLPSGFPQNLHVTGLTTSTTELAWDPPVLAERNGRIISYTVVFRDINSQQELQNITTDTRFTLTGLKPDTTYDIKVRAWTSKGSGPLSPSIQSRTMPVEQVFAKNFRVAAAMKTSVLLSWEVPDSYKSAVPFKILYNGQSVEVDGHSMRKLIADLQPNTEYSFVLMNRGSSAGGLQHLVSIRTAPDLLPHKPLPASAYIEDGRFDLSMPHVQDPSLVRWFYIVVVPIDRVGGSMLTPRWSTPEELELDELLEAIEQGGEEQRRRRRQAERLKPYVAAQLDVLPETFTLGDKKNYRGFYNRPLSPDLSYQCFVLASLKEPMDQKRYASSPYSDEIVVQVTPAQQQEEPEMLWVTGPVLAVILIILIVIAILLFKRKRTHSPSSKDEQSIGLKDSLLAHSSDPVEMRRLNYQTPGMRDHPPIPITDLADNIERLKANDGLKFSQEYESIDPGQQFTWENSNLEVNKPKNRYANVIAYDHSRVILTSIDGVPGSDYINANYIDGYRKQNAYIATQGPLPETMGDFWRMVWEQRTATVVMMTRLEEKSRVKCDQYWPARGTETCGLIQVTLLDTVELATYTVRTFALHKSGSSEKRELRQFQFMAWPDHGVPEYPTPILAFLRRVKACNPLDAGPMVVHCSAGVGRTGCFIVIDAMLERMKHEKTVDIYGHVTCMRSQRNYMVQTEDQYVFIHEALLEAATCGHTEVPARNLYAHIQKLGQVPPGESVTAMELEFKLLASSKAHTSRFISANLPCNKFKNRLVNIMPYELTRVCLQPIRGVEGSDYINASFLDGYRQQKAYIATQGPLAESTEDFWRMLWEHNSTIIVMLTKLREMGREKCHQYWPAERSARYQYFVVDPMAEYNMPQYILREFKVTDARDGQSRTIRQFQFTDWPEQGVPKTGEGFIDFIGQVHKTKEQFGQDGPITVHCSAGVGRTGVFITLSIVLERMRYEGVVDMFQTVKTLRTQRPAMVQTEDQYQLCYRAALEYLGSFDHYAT

Structure (SMILES) | MIC (Candida albicans) [µg/mL] | Ratio IC50 (Homo sapiens) | inhibition [1] | IC50 [2] [nM] | IC50 [3] [nM] | Ratio (Staphylococcus aureus) | Ratio IC50 [4] | inhibition [5] | inhibition [6] | inhibition [7] | Ki [8] [nM] | IC50 [9] [nM]
O=C(O)C(Cc1c[nH]c2ccccc12)N1C(=O)/C(=C/c2ccc3cc(OCc4ccc(Cl)cc4Cl)ccc3c2)SC1=S (stereo unspecified) | > 64 | 2 to 3 | inactive | 2950 | 540 | – | – | – | – | – | – | –
Cc1ccc(COc2ccc3cc(/C=C4\SC(=S)N(C(Cc5c[nH]c6ccccc56)C(=O)O)C4=O)ccc3c2)cc1 (stereo unspecified) | > 64 | 2 to 3 | inactive | 3990 | 640 | 2 | – | – | – | – | – | –
O=C(O)C(Cc1c[nH]c2ccccc12)N1C(=O)/C(=C/c2ccc3cc(OCc4ccc(Br)cc4)ccc3c2)SC1=S (stereo unspecified) | > 64 | 2 to 3 | – | 1110 | 360 | – | 8 | Active | Active | Tde | 70 | 29100
